Here are results for 7 compounds from ChEMBL document CHEMBL1140863, “Synthesis and evaluation of novel chloropyridazine derivatives as potent human rhinovirus (HRV) capsid-binding inhibitors” (Bioorg Med Chem, 2009).

Data set [1] in a line: Cytotoxicity against human KB cells by neutral red uptake assay. In kind it is cell-based. The gist of the method: (§1)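 Cell-culture cytopathic-effect assays run in parallel on strains HRV-2 and HRV-14, each read both visually and by neutral red uptake. Antiviral EC50 and cytotoxic CC50 are expressed in µg/ml.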
In data set [2] the test system is rhinovirus A2. Kind of data set: Antiviral activity against HRV2 in human KB cells assessed as cytopathic effect by visual assay. Format: functional, organism-based. Conditions: Rhinovirus A. The procedure, abridged:
as §1
(Protection from cytopathic effect is a common read-out in antiviral testing.)

Data set [3] in a line: Selectivity index, ratio of CC50 for human KB cells to EC50 for HRV14 by visual assay. The gist of the method:
(§2)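 Cell-culture cytopathic-effect (CPE) assays against HRV-2 and HRV-14. Antiviral EC50 and cytotoxic CC50 were each taken in µg/ml, with inhibition read either visually or by neutral red uptake. SI = CC50/EC50 for each read-out. Where viral CPE could not be told apart from drug cytotoxicity, this was flagged in a footnote.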

For data set [4], the system named is rhinovirus A2. Kind of data set: Antiviral activity against HRV2 in human KB cells assessed as cytopathic effect by neutral red uptake assay. Format: functional, organism-based. The note with it: Rhinovirus A. The procedure, abridged: as §1
A short description of data set [5]: Selectivity index, ratio of CC50 for human KB cells to EC50 for HRV2 by neutral red uptake assay. The procedure, abridged: as §2
The nature of data set [6]: Selectivity index, ratio of CC50 for human KB cells to EC50 for HRV14 by neutral red uptake assay. The gist of the method:
as §2

The nature of data set [7]: Cytotoxicity against human KB cells by visual assay. In kind it is cell-based. The gist of the method: as §1
In data set [8] the test system is rhinovirus B14. Kind of data set: Antiviral activity against HRV14 in human KB cells assessed as cytopathic effect by visual assay. The note with it: Rhinovirus B. Format: functional, organism-based. The gist of the method: as §1
For data set [9], the system named is rhinovirus B14. Briefly: Antiviral activity against HRV14 in human KB cells assessed as cytopathic effect by neutral red uptake assay. In kind it is functional, organism-based. The note with it: Rhinovirus B. The procedure, abridged: as §1
Data set [10] is described as follows: Selectivity index, ratio of CC50 for human KB cells to EC50 for HRV2 by visual assay. The gist of the method: as §2

In brackets after ≈: the same amount, converted by molar mass.

On to `CCOC(=O)c1ccc(OCCC2CCN(c3ccc(C)nn3)CC2)cc1` [PIRODAVIR], for which the cytotoxic concentration (CC50) in [1] and in data set [7] was above 10 µg/mL each time. Also, the half-maximal effective concentration (EC50) (usually the concentration giving half of the maximal effect) in data set [2] was below 0.0032 µg/mL; in data set [4], below 0.0032 µg/mL; in [8], 0.081 µg/mL (≈ 0.219 µM); in [9], 0.01 µg/mL (≈ 0.0271 µM). In addition, the “Ratio CC50/EC50” value in data set [3] is above 123; in data set [5] it was above 3125; in data set [6] it was above 1000; in [10] it was above 3125.
Turning to `COC(=O)c1ccc(OCCC2CCN(c3cc(Cl)nnc3Cl)CC2)cc1`, the figures for the cytotoxic concentration (CC50) in [1] and in data set [7] were 4.7 µg/mL (≈ 11.5 µM) and 30 µg/mL (≈ 73.1 µM), respectively. For the same compound, the EC50 was 0.31 µg/mL (≈ 0.756 µM) in data set [2], 0.1 µg/mL (≈ 0.244 µM) in [4], 7.1 µg/mL (≈ 17.3 µM) in data set [8] and above 4.7 µg/mL in [9]. Also, the figures for the “Ratio CC50/EC50” value in data set [3], in data set [5] and in data set [10] were 8, 58 and 97, respectively.
On to `Clc1cc(N2CCN(CCOc3ccc(-n4cnnc4)cc3)CC2)c(Cl)nn1`, for which the 50% cytotoxic concentration (CC50) – broadly, the concentration giving 50% cytotoxicity – is 39 µg/mL (≈ 92.8 µM) in data set [1] and 35 µg/mL (≈ 83.3 µM) in data set [7]. Also, the EC50 in data set [2] is above 100 µg/mL; in data set [4] it was above 42 µg/mL; in data set [8] it was 12 µg/mL (≈ 28.6 µM); in [9], 15 µg/mL (≈ 35.7 µM). For the same compound, the “Ratio CC50/EC50” value was determined as 3 in [3] and 2.5 in data set [6].
As for `CCOC(=O)c1ccc(OCCC2CCN(c3ccnnc3Cl)CC2)nc1`, the CC50 in [1] and in data set [7] was above 100 µg/mL throughout. Also, the EC50 in [2], in data set [4], in data set [8] and in data set [9] was below 0.032 µg/mL throughout. Moreover, the “Ratio CC50/EC50” value in data set [3], in data set [5], in data set [6] and in data set [10] was above 3125 in each case.
In the case of `CCOc1ccc(OCCN2CCN(c3cc(Cl)nnc3Cl)CC2)cc1`, the CC50 in [1] is 12 µg/mL (≈ 30.2 µM); in data set [7], 35 µg/mL (≈ 88.1 µM). Further, the concentration for a half-maximal effect (EC50) in data set [2] is above 35 µg/mL; in [4] it was above 12 µg/mL; in [8], 0.036 µg/mL (≈ 0.0906 µM); in data set [9] it was below 0.032 µg/mL. Further, the entries for the “Ratio CC50/EC50” value in data set [3] and in data set [6] were 972 and above 370, respectively.
With `CCCCc1ccc(OCCN2CCN(c3cc(Cl)nnc3Cl)CC2)cc1`, the results for the CC50 in [1] and in [7] were 1.9 µg/mL (≈ 4.64 µM) and 10 µg/mL (≈ 24.4 µM), respectively. The EC50 in data set [2] is 5.7 µg/mL (≈ 13.9 µM); in [4], above 1.9 µg/mL; in data set [8] it was 0.15 µg/mL (≈ 0.366 µM); in [9], 0.55 µg/mL (≈ 1.34 µM). In addition, the “Ratio CC50/EC50” value in data set [3] amounted to 120; in data set [6], 3.5; in [10], 1.8.
With `O=Cc1ccc(OCCN2CCN(c3cc(Cl)nnc3Cl)CC2)cc1`, the 50% cytotoxic concentration (CC50) in data set [1] was 43 µg/mL (≈ 113 µM); in data set [7], 56 µg/mL (≈ 147 µM). Besides, the 50% effective concentration (EC50) was above 56 µg/mL in data set [2], 46 µg/mL (≈ 121 µM) in data set [4], 43 µg/mL (≈ 113 µM) in data set [8] and above 43 µg/mL in [9]. Also, the “Ratio CC50/EC50” value is above 2 in [3] and 1.1 in [5].
